Values after ≈ are worked out from the molar mass of the structure shown. Bridge positions count the residues as written; N and C are the ends. Peptide text beside a SMILES is read from it.
Columns and labels:
Escherichia coli [1] = assay: Bactericidal activity against Escherichia coli ATCC 25922 at 10 times MIC after 120 mins by colony counting assay (reference value: 1868.3 CFU); assay type: functional
Candida albicans [2] = assay: Antifungal activity against Candida albicans ATCC 2002 treated with CaCl2 after 16 hrs by broth dilution method; assay type: functional; conditions: ATCC 2002, 16 h
Summary of the method: (§1)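 Salt sensitivity of the MIC. Peptide was tested in water, NaCl, CaCl2, MgCl2 or PBS (Na2HPO4-NaH2PO4, pH 7.4), with every salt at 150 mM. Values are means of three independent experiments, each run in duplicate.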

Escherichia coli [3] = assay: Bactericidal activity against Escherichia coli ATCC 25922 at 5 times MIC after 120 mins by colony counting assay (reference value: 1868.3 CFU); assay type: functional
Escherichia coli [4] = assay: Bactericidal activity against Escherichia coli ATCC 25922 at 10 times MIC after 60 mins by colony counting assay (reference value: 296 CFU); assay type: functional
RAW264.7 [5] = assay: Cytotoxicity against mouse RAW264.7 cells at 200 ug/mL after 24 hrs by MTT assay relative to control; assay type: cell-based; conditions: raw264.7, 24 h
Escherichia coli [6] = assay: Bactericidal activity against Escherichia coli ATCC 25922 at 5 times MIC after 20 mins by colony counting assay (reference value: 79.3 CFU); assay type: functional
Bacillus subtilis [7] = assay: Antibacterial activity against Bacillus subtilis 6633 treated with PBS after 16 hrs by broth dilution method; assay type: functional; conditions: Bacillus subtilis, 6633, 16 h; summary of the method: as §1
Pseudomonas aeruginosa = assay: Antibacterial activity against Pseudomonas aeruginosa ATCC 27853 treated with PBS after 16 hrs by broth dilution method; assay type: functional; conditions: ATCC 27853, 16 h; summary of the method: as §1
Staphylococcus aureus [8] = assay: Antibacterial activity against ampicillin, benzylpencillin-resistant Staphylococcus aureus 08A875 after 16 hrs by broth dilution method; assay type: functional; conditions: 08A875, 16 h
Summary of the method: (§2)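 MIC read-out, reported in µg/mL with µM equivalents. Each value is the mean of three independent experiments, each run in duplicate.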

Candida albicans [9] = assay: Antifungal activity against ampicillin, benzylpencillin-resistant Candida albicans 08030809 after 16 hrs by broth dilution method; assay type: functional; conditions: Candida albicans, 08030809, 16 h; summary of the method: as §2
RAW264.7 [10] = assay: Antiinflammatory activity in mouse RAW264.7 cells assessed as inhibition of LPS-induced NFkappaB translocation from cytoplasm to nucleus preincubated for 1 hr prior to LPS-challenge measured after 3 hrs by Western blotting analysis; assay type: functional, cell-based
Summary of the method: (§3)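 RAW 264.7 cells (1 × 10^6/well) were serum-starved in RPMI-1640 for 16 h. They were pretreated with peptide (0, 5, 10, 20 µg/mL) for 1 h, then given LPS (E. coli 055:B5, 0 or 100 ng/mL) for 3 h. Cells were washed in ice-cold PBS, and cytoplasmic or nuclear fractions were blotted for TLR4, JNK, NF-κB p65 and β-actin. Control was LPS alone.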

Escherichia coli [11] = assay: Bactericidal activity against Escherichia coli ATCC 25922 at MIC after 10 mins by colony counting assay (reference value: 58.3 CFU); assay type: functional
Escherichia coli [12] = assay: Antibacterial activity against ampicillin, benzylpencillin-resistant Escherichia coli 08A852 after 16 hrs by broth dilution method; assay type: functional; conditions: 08A852, 16 h; summary of the method: as §2
[13] = Toxicity in human RBC assessed as induction of hemolysis at 12.5 ug/mL after 30 mins relative to control; assay type: cell-based, Erythrocyte; conditions: red blood cells (RBC), read-out: Activity
Summary of the method: (§4)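 Human red blood cells incubated with peptide. Hemoglobin release read as absorbance at 540 nm and expressed against 1% Triton X-100 as positive control.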

Staphylococcus aureus [14] = assay: Antibacterial activity against Staphylococcus aureus ATCC 2592 after 16 hrs by broth dilution method; assay type: functional; conditions: ATCC 2592, 16 h; summary of the method: as §2
Staphylococcus aureus [15] = assay: Antibacterial activity against Staphylococcus aureus ATCC 2592 treated with water after 16 hrs by broth dilution method; assay type: functional; conditions: ATCC 2592, 16 h; summary of the method: as §1
RAW264.7 [16] = assay: Antiinflammatory activity in mouse RAW264.7 cells assessed as inhibition of LPS-induced MCP1 production at 20 ug/mL after 24 hrs by ELISA relative to control; assay type: functional; conditions: RAW264.7, 24 h
Summary of the method: (§5)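 RAW 264.7 cells (2 × 10^5) were plated and allowed to adhere. They were given peptide (2.5, 5, 10, 20 µg/mL) with or without LPS (E. coli 055:B5, 20 ng/mL) for 24 h. Supernatant TNF-α, IL-6 and MCP-1 were measured by ELISA at A450. Controls were LPS alone and untreated cells. Mean ± SEM of three separate experiments.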

Bacillus subtilis [17] = assay: Antibacterial activity against Bacillus subtilis 6633 treated with NaCl after 16 hrs by broth dilution method; assay type: functional; conditions: Bacillus subtilis, 6633, 16 h; summary of the method: as §1
[18] = Toxicity in human RBC assessed as induction of hemolysis at 50 ug/mL after 30 mins relative to control; assay type: cell-based, Erythrocyte; conditions: red blood cells (RBC), read-out: Activity; summary of the method: as §4
RAW264.7 [19] = assay: Antiinflammatory activity in mouse RAW264.7 cells assessed as inhibition of LPS-induced NO production at 20 ug/mL after 24 hrs by spectrophotometric analysis relative to control; assay type: functional; conditions: RAW264.7, 24 h
Summary of the method: (§6)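 RAW 264.7 cells (1 × 10^7) in RPMI-1640 with 10% FBS and penicillin/streptomycin were treated with peptide (2.5, 5, 10, 20 µg/mL) with or without LPS (E. coli 055:B5, 100 ng/mL) for 24 h. Medium nitrite was measured with Griess reagent at A540 against a NaNO2 standard curve. Control was LPS alone. Mean ± SEM of three separate experiments.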

RAW264.7 [20] = assay: Cytotoxicity against mouse RAW264.7 cells at <25 ug/mL after 24 hrs by MTT assay; assay type: cell-based; conditions: raw264.7, 24 h
Staphylococcus aureus [21] = assay: Antibacterial activity against Staphylococcus aureus ATCC 2592 treated with MgCl2 after 16 hrs by broth dilution method; assay type: functional; conditions: ATCC 2592, 16 h; summary of the method: as §1
RAW264.7 [22] = assay: Antiinflammatory activity in mouse RAW264.7 cells assessed as inhibition of LPS-induced NO production after 24 hrs by spectrophotometric analysis; assay type: functional, cell-based; summary of the method: as §6
Escherichia coli [23] = assay: Bactericidal activity against Escherichia coli ATCC 25922 at 5 times MIC after 10 mins by colony counting assay (reference value: 58.3 CFU); assay type: functional
RAW264.7 [24] = assay: Antiinflammatory activity in mouse RAW264.7 cells assessed as inhibition of LPS-induced TNF alpha production after 24 hrs by ELISA; assay type: functional, cell-based; summary of the method: as §5
Escherichia coli [25] = assay: Antibacterial activity against ampicillin, benzylpencillin-resistant Escherichia coli 08A866 after 16 hrs by broth dilution method; assay type: functional; conditions: 08A866, 16 h; summary of the method: as §2
Candida albicans [26] = assay: Antifungal activity against Candida albicans ATCC 2002 treated with MgCl2 after 16 hrs by broth dilution method; assay type: functional; conditions: ATCC 2002, 16 h; summary of the method: as §1
[27] = Toxicity in human RBC assessed as induction of hemolysis after 30 mins; assay type: cell-based; conditions: erythrocyte, 0.5 h; summary of the method: as §4
Escherichia coli [28] = assay: Bactericidal activity against Escherichia coli ATCC 25922 at 10 times MIC after 40 mins by colony counting assay (reference value: 131.7 CFU); assay type: functional
Escherichia coli [29] = assay: Bactericidal activity against Escherichia coli ATCC 25922 at 5 times MIC after 60 mins by colony counting assay (reference value: 296 CFU); assay type: functional
RAW264.7 [30] = assay: Antiinflammatory activity in mouse RAW264.7 cells assessed as inhibition of LPS-induced JNK2 expression preincubated for 1 hr prior to LPS-challenge measured after 3 hrs by Western blotting analysis; assay type: functional, cell-based; summary of the method: as §3
Staphylococcus aureus [31] = assay: Antibacterial activity against ampicillin, benzylpencillin-resistant Staphylococcus aureus 08A865 after 16 hrs by broth dilution method; assay type: functional; conditions: 08A865, 16 h; summary of the method: as §2

Question: With `CC[C@H](C)[C@H](NC(=O)[C@H](Cc1cnc[nH]1)NC(=O)[C@H](CO)NC(=O)[C@@H](NC(=O)[C@@H](NC(=O)[C@@H](NC(=O)[C@@H](NC(=O)[C@H](CCCNC(=N)N)NC(=O)[C@H](CC(C)C)NC(=O)[C@H](CCCCN)NC(=O)[C@H](CCC(=O)O)NC(=O)[C@H](CCCCN)NC(=O)[C@H](CC(C)C)NC(=O)[C@H](CCCCN)NC(=O)[C@@H]1CSSC[C@H](NC(=O)[C@H](CCCCN)NC(=O)[C@@H](N)CCCNC(=N)N)C(=O)N[C@@H](CC(N)=O)C(=O)N[C@@H](Cc2ccccc2)C(=O)N[C@@H](CC(C)C)C(=O)N1)[C@@H](C)O)C(C)C)[C@@H](C)CC)[C@@H](C)O)C(=O)N[C@@H](CC(=O)O)C(=O)N[C@@H](CCCCN)C(=O)N[C@H](C(=O)N[C@@H](CC(C)C)C(=O)N[C@@H](CCCNC(=N)N)C(=O)N1CCC[C@H]1C(=O)N[C@@H](CCC(N)=O)C(=O)NCC(=O)O)C(C)C` (H-RKCNFLCKLKEKLRTVITSHIDKVLRPQG-OH; disulfide 3-7) as the compound, how does the CFU (Escherichia coli [1]) read?
Answer: 0

Question: And the MIC (Candida albicans [2])?
Answer: 2.35 mg/L (≈ 0.686 µM)

Question: What about the CFU (Escherichia coli [3]) of the same compound?
Answer: 0

Question: And the CFU (Escherichia coli [4])?
Answer: 0

Question: And the Activity (RAW264.7 [5])?
Answer: 5.1%

Question: And the CFU (Escherichia coli [6])?
Answer: 0

Question: What about the MIC (Bacillus subtilis [7]) of the same compound?
Answer: > 100 mg/L

Question: And the MIC (Pseudomonas aeruginosa)?
Answer: 9.38 mg/L (≈ 2.74 µM)

Question: And the MIC (Staphylococcus aureus [8])?
Answer: 5.48 µM (≈ 18.8 µg/mL)

Question: What about the MIC (Candida albicans [9]) of the same compound?
Answer: 1.37 µM (≈ 4.69 µg/mL)

Question: What about the inhibition (RAW264.7 [10]) of the same compound?
Answer: Dose-dependent effect

Question: And the CFU (Escherichia coli [11])?
Answer: 23.7

Question: What about the MIC (Escherichia coli [12]) of the same compound?
Answer: 1.37 µM (≈ 4.69 µg/mL)

Question: What about the hemolysis at 0.5 h, 12.5 ug/mL [13] of the same compound?
Answer: 2.5%

Question: And the MIC (Staphylococcus aureus [14])?
Answer: 2.74 µM (≈ 9.38 µg/mL)

Question: And the MIC (Staphylococcus aureus [15])?
Answer: 9.38 mg/L (≈ 2.74 µM)

Question: What about the inhibition at 20 µg/mL (RAW264.7 [16]) of the same compound?
Answer: 68%

Question: And the MIC (Bacillus subtilis [17])?
Answer: 75 mg/L (≈ 21.9 µM)

Question: What about the hemolysis at 0.5 h, 50 ug/mL [18] of the same compound?
Answer: 5.5%

Question: What about the inhibition at 20 µg/mL (RAW264.7 [19]) of the same compound?
Answer: 70%

Question: What about the Activity (RAW264.7 [20]) of the same compound?
Answer: Non-toxic

Question: And the MIC (Staphylococcus aureus [21])?
Answer: 9.38 mg/L (≈ 2.74 µM)

Question: What about the inhibition (RAW264.7 [22]) of the same compound?
Answer: Dose-dependent effect

Question: What about the CFU (Escherichia coli [23]) of the same compound?
Answer: 10

Question: And the inhibition (RAW264.7 [24])?
Answer: Dose-dependent effect

Question: What about the MIC (Escherichia coli [25]) of the same compound?
Answer: 2.74 µM (≈ 9.38 µg/mL)

Question: What about the MIC (Candida albicans [26]) of the same compound?
Answer: 2.35 mg/L (≈ 0.686 µM)

Question: And the Activity [27]?
Answer: Dose-dependent effect

Question: And the CFU (Escherichia coli [28])?
Answer: 0

Question: What about the CFU (Escherichia coli [29]) of the same compound?
Answer: 0

Question: And the inhibition (RAW264.7 [30])?
Answer: Dose-dependent effect

Question: And the MIC (Staphylococcus aureus [31])?
Answer: 2.74 µM (≈ 9.38 µg/mL)
